ChEMBL document CHEMBL5143722, “Antimicrobial Peptides against Multidrug-Resistant Pseudomonas aeruginosa Biofilm from Cystic Fibrosis Patients” (J Med Chem, 2022)
The source made the active and inactive calls. No cut-off for these calls is given here.

How the values were obtained:
Pseudomonas aeruginosa [1] = assay: Antibiofilm activity against Pseudomonas aeruginosa clinical isolate 24 assessed as inhibition of biofilm formation at sub-inhibitory concentration incubated for 24 hrs by crystal violet staining based microtiter plate method; type: functional, organism-based
Procedure, shortened: (§1)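 Washed overnight cultures in BM2 medium at 1 × 10^6 CFU/mL with 2-fold serial peptide dilutions in a U-bottom 96-well plate. Incubated 24 h at 37 °C without agitation. Unattached cells washed off, then 0.1% crystal violet stain read at 590 nm. No-bacteria blanks. Biomass expressed as % of untreated biofilm. At least three biological repeats.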

Pseudomonas aeruginosa [2] = assay: Antibiofilm activity against Pseudomonas aeruginosa clinical isolate 25 assessed as inhibition of biofilm formation at sub-inhibitory concentration incubated for 24 hrs by crystal violet staining based microtiter plate method; type: functional, organism-based; procedure, shortened: as §1
Pseudomonas aeruginosa [3] = assay: Antibiofilm activity against Pseudomonas aeruginosa clinical isolate 46 assessed as inhibition of biofilm formation at sub-inhibitory concentration incubated for 24 hrs by crystal violet staining based microtiter plate method; type: functional, organism-based; procedure, shortened: as §1
Pseudomonas aeruginosa [4] = assay: Antibiofilm activity against Pseudomonas aeruginosa clinical isolate 53 assessed as inhibition of biofilm formation at sub-inhibitory concentration incubated for 24 hrs by crystal violet staining based microtiter plate method; type: functional, organism-based; procedure, shortened: as §1
Pseudomonas aeruginosa [5] = assay: Antibiofilm activity against Pseudomonas aeruginosa clinical isolate 71 assessed as inhibition of biofilm formation at sub-inhibitory concentration incubated for 24 hrs by crystal violet staining based microtiter plate method; type: functional, organism-based; procedure, shortened: as §1
Pseudomonas aeruginosa [6] = assay: Antibiofilm activity against Pseudomonas aeruginosa clinical isolate 72 assessed as inhibition of biofilm formation at sub-inhibitory concentration incubated for 24 hrs by crystal violet staining based microtiter plate method; type: functional, organism-based; procedure, shortened: as §1
Pseudomonas aeruginosa [7] = assay: Antibiofilm activity against Pseudomonas aeruginosa clinical isolate 99 assessed as inhibition of biofilm formation at sub-inhibitory concentration incubated for 24 hrs by crystal violet staining based microtiter plate method; type: functional, organism-based; procedure, shortened: as §1
Pseudomonas aeruginosa [8] = assay: Antibiofilm activity against Pseudomonas aeruginosa clinical isolate 629 assessed as inhibition of biofilm formation at sub-inhibitory concentration incubated for 24 hrs by crystal violet staining based microtiter plate method; type: functional, organism-based; procedure, shortened: as §1
Pseudomonas aeruginosa [9] = assay: Induction of biofilm degradation of Pseudomonas aeruginosa clinical isolate 24 incubated for 1 hr by crystal violet staining analysis relative to control; type: functional; settings: dose 50.0 µM
Procedure, shortened: (§2)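 Bacteria at 1 × 10^6 CFU/mL in BM2 grown static at 37 °C for 24 h to form biofilm. Wells rinsed of unattached cells, then exposed for 1 h to serial peptide dilutions (1.56–50 μM). Washed, stained with 0.1% crystal violet, A590 read. Biomass given as % of untreated biofilm; no-bacteria wells as blanks. At least three biological repeats.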

Pseudomonas aeruginosa [10] = assay: Induction of biofilm degradation of Pseudomonas aeruginosa clinical isolate 25 at 50 uM incubated for 1 hr by crystal violet staining analysis relative to control; type: functional; procedure, shortened: as §2
Pseudomonas aeruginosa [11] = assay: Induction of biofilm degradation of Pseudomonas aeruginosa clinical isolate 29 at 50 uM incubated for 1 hr by crystal violet staining analysis relative to control; type: functional; procedure, shortened: as §2
Pseudomonas aeruginosa [12] = assay: Induction of biofilm degradation of Pseudomonas aeruginosa clinical isolate 40 at 50 uM incubated for 1 hr by crystal violet staining analysis relative to control; type: functional; procedure, shortened: as §2
Pseudomonas aeruginosa [13] = assay: Induction of biofilm degradation of Pseudomonas aeruginosa clinical isolate 46 at 50 uM incubated for 1 hr by crystal violet staining analysis relative to control; type: functional; procedure, shortened: as §2
Pseudomonas aeruginosa [14] = assay: Induction of biofilm degradation of Pseudomonas aeruginosa clinical isolate 52 at 50 uM incubated for 1 hr by crystal violet staining analysis relative to control; type: functional; procedure, shortened: as §2
Pseudomonas aeruginosa [15] = assay: Induction of biofilm degradation of Pseudomonas aeruginosa clinical isolate 53 at 50 uM incubated for 1 hr by crystal violet staining analysis relative to control; type: functional; procedure, shortened: as §2
Pseudomonas aeruginosa [16] = assay: Induction of biofilm degradation of Pseudomonas aeruginosa clinical isolate 71 at 50 uM incubated for 1 hr by crystal violet staining analysis relative to control; type: functional; procedure, shortened: as §2
Pseudomonas aeruginosa [17] = assay: Induction of biofilm degradation of Pseudomonas aeruginosa clinical isolate 72 at 50 uM incubated for 1 hr by crystal violet staining analysis relative to control; type: functional; procedure, shortened: as §2
Pseudomonas aeruginosa [18] = assay: Induction of biofilm degradation of Pseudomonas aeruginosa clinical isolate 82 at 50 uM incubated for 1 hr by crystal violet staining analysis relative to control; type: functional; procedure, shortened: as §2
Pseudomonas aeruginosa [19] = assay: Induction of biofilm degradation of Pseudomonas aeruginosa clinical isolate 99 at 50 uM incubated for 1 hr by crystal violet staining analysis relative to control; type: functional; procedure, shortened: as §2
Pseudomonas aeruginosa [20] = assay: Induction of biofilm degradation of Pseudomonas aeruginosa clinical isolate 172 at 50 uM incubated for 1 hr by crystal violet staining analysis relative to control; type: functional; procedure, shortened: as §2
Pseudomonas aeruginosa [21] = assay: Induction of biofilm degradation of Pseudomonas aeruginosa clinical isolate 238 at 50 uM incubated for 1 hr by crystal violet staining analysis relative to control; type: functional; procedure, shortened: as §2
Pseudomonas aeruginosa [22] = assay: Induction of biofilm degradation of Pseudomonas aeruginosa clinical isolate 251 at 50 uM incubated for 1 hr by crystal violet staining analysis; type: functional; procedure, shortened: as §2
Pseudomonas aeruginosa [23] = assay: Induction of biofilm degradation of Pseudomonas aeruginosa clinical isolate 629 at 50 uM incubated for 1 hr by crystal violet staining analysis relative to control; type: functional; procedure, shortened: as §2
Pseudomonas aeruginosa [24] = assay: Induction of biofilm degradation of Pseudomonas aeruginosa clinical isolate 995 at 50 uM incubated for 1 hr by crystal violet staining analysis relative to control; type: functional; procedure, shortened: as §2
Pseudomonas aeruginosa [25] = assay: Induction of biofilm degradation of Pseudomonas aeruginosa PAO1 at 50 uM incubated for 1 hr by crystal violet staining analysis relative to control; type: functional; procedure, shortened: as §2
Pseudomonas aeruginosa [26] = assay: Induction of biofilm degradation of Pseudomonas aeruginosa clinical isolate 24 at sub MIC concentration incubated for 1 hr by crystal violet staining analysis; type: functional; procedure, shortened: as §2
Pseudomonas aeruginosa [27] = assay: Induction of biofilm degradation of Pseudomonas aeruginosa clinical isolate 40 at sub MIC concentration incubated for 1 hr by crystal violet staining analysis; type: functional; procedure, shortened: as §2
Pseudomonas aeruginosa [28] = assay: Induction of biofilm degradation of Pseudomonas aeruginosa clinical isolate 53 at sub MIC concentration incubated for 1 hr by crystal violet staining analysis; type: functional; procedure, shortened: as §2
Pseudomonas aeruginosa [29] = assay: Induction of biofilm degradation of Pseudomonas aeruginosa clinical isolate 59 at <12.5 uM incubated for 1 hr by crystal violet staining analysis; type: functional; procedure, shortened: as §2
Pseudomonas aeruginosa [30] = assay: Antibiofilm activity against Pseudomonas aeruginosa clinical isolate 46 in basal medium 2 at 12.5 to 100 uM incubated for 24 hrs by resazurin staining based microtiter plate method; type: functional, organism-based; settings: dose 12.5-100 µM
Pseudomonas aeruginosa [31] = assay: Antibiofilm activity against Pseudomonas aeruginosa clinical isolate 82 in basal medium 2 at 12.5 to 100 uM incubated for 24 hrs by resazurin staining based microtiter plate method; type: functional, organism-based; settings: dose 12.5-100 µM
Pseudomonas aeruginosa [32] = assay: Inhibition of biofilm formation of Pseudomonas aeruginosa clinical isolate 24 derived from cystic fibrosis patient sputum at 0.78 to 25 uM by crystal violet based staining analysis; type: functional, organism-based; settings: dose 0.78-25 µM
Procedure, shortened: (§3)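 CF patient sputum diluted 10-fold with BM2, bacteria added with serial peptide dilutions starting from the highest MIC per isolate. Inoculum suspension 1 × 10^6 CFU/mL. Incubated 24 h at 37 °C without agitation. Unattached cells washed away, then 0.1% crystal violet staining and A590. Biomass given as % of untreated, with no-bacteria blanks.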

Pseudomonas aeruginosa [33] = assay: Inhibition of biofilm formation of Pseudomonas aeruginosa clinical isolate 24 derived from cystic fibrosis patient sputum at 0.09 to 3.12 uM by crystal violet based staining analysis; type: functional, organism-based; settings: dose 0.09-3.12 µM; procedure, shortened: as §3
Pseudomonas aeruginosa [34] = assay: Inhibition of biofilm formation of Pseudomonas aeruginosa clinical isolate 82 derived from cystic fibrosis patient sputum at 0.09 to 3.12 uM by crystal violet based staining analysis; type: functional, organism-based; settings: dose 0.09-3.12 µM; procedure, shortened: as §3
Pseudomonas aeruginosa [35] = assay: Inhibition of biofilm formation of Pseudomonas aeruginosa PAO1 in patient derived CF-sputum at 0.09 to 3.12 uM by crystal violet based staining analysis; type: functional, organism-based; settings: dose 0.09-3.12 µM; procedure, shortened: as §3

Q: What does the source list for `CC(C)C[C@H](NC(=O)[C@H](CC(C)C)NC(=O)[C@H](CC(C)C)NC(=O)[C@H](CC(C)C)NC(=O)[C@H](CC(C)C)NC(=O)[C@H](CC(C)C)NC(=O)[C@H](CC(C)C)NC(=O)[C@H](CC(C)C)NC(=O)[C@H](CC(C)C)NC(=O)[C@H](CCCCN)NC(=O)[C@H](CCCCN)NC(=O)[C@@H](N)CCCCN)C(=O)N[C@@H](CCCCN)C(=O)N[C@@H](CCCCN)C(=O)N[C@@H](CCCCN)C(N)=O`?
A: inhibition (Pseudomonas aeruginosa [1]): Active; inhibition (Pseudomonas aeruginosa [2]): Active; inhibition (Pseudomonas aeruginosa [3]): Active; inhibition (Pseudomonas aeruginosa [4]): Active; inhibition (Pseudomonas aeruginosa [5]): Active; inhibition (Pseudomonas aeruginosa [6]): Active; inhibition (Pseudomonas aeruginosa [7]): Active; inhibition (Pseudomonas aeruginosa [8]): Active; Activity (Pseudomonas aeruginosa [9]): 60%; Activity (Pseudomonas aeruginosa [10]): 60%; Activity (Pseudomonas aeruginosa [11]): 60%; Activity (Pseudomonas aeruginosa [12]): 60%; Activity (Pseudomonas aeruginosa [13]): 60%; Activity (Pseudomonas aeruginosa [14]): 60%; Activity (Pseudomonas aeruginosa [15]): 60%; Activity (Pseudomonas aeruginosa [16]): 60%; Activity (Pseudomonas aeruginosa [17]): 60%; Activity (Pseudomonas aeruginosa [18]): 60%; Activity (Pseudomonas aeruginosa [19]): 60%; Activity (Pseudomonas aeruginosa [20]): 60%; Activity (Pseudomonas aeruginosa [21]): 60%; Activity (Pseudomonas aeruginosa [22]): 60%; Activity (Pseudomonas aeruginosa [23]): 60%; Activity (Pseudomonas aeruginosa [24]): 60%; Activity (Pseudomonas aeruginosa [25]): 60%; Activity (Pseudomonas aeruginosa [26]): Active; Activity (Pseudomonas aeruginosa [27]): Active; Activity (Pseudomonas aeruginosa [28]): Active; Activity (Pseudomonas aeruginosa [29]): Active; Activity (Pseudomonas aeruginosa [30]): Active; Activity (Pseudomonas aeruginosa [31]): Active; inhibition (Pseudomonas aeruginosa [32]): Active; inhibition (Pseudomonas aeruginosa [33]): Active; inhibition (Pseudomonas aeruginosa [34]): Active; inhibition (Pseudomonas aeruginosa [35]): Active

Q: Which results are given for `CC(C)C[C@H](NC(=O)[C@H](CC(C)C)NC(=O)[C@H](CCCCN)NC(=O)[C@H](CC(C)C)NC(=O)[C@H](CC(C)C)NC(=O)[C@H](CCCCN)NC(=O)[C@H](CCCCN)NC(=O)[C@H](CC(C)C)NC(=O)[C@H](CC(C)C)NC(=O)[C@H](CCCCN)NC(=O)[C@H](CCCCN)NC(=O)[C@H](CC(C)C)NC(=O)[C@H](CC(C)C)NC(=O)[C@H](CCCCN)NC(=O)[C@@H](N)CC(C)C)C(N)=O`?
A: inhibition (Pseudomonas aeruginosa [1]): Active; inhibition (Pseudomonas aeruginosa [2]): Active; inhibition (Pseudomonas aeruginosa [3]): Active; inhibition (Pseudomonas aeruginosa [4]): Active; inhibition (Pseudomonas aeruginosa [5]): Active; inhibition (Pseudomonas aeruginosa [6]): Active; inhibition (Pseudomonas aeruginosa [7]): Active; inhibition (Pseudomonas aeruginosa [8]): Active; Activity (Pseudomonas aeruginosa [9]): 60%; Activity (Pseudomonas aeruginosa [10]): 60%; Activity (Pseudomonas aeruginosa [11]): 60%; Activity (Pseudomonas aeruginosa [12]): 60%; Activity (Pseudomonas aeruginosa [13]): 60%; Activity (Pseudomonas aeruginosa [14]): 60%; Activity (Pseudomonas aeruginosa [15]): 60%; Activity (Pseudomonas aeruginosa [16]): 60%; Activity (Pseudomonas aeruginosa [17]): 60%; Activity (Pseudomonas aeruginosa [18]): 60%; Activity (Pseudomonas aeruginosa [19]): 60%; Activity (Pseudomonas aeruginosa [20]): 60%; Activity (Pseudomonas aeruginosa [21]): 60%; Activity (Pseudomonas aeruginosa [22]): 60%; Activity (Pseudomonas aeruginosa [23]): 60%; Activity (Pseudomonas aeruginosa [24]): 60%; Activity (Pseudomonas aeruginosa [25]): 60%; Activity (Pseudomonas aeruginosa [26]): Active; Activity (Pseudomonas aeruginosa [27]): Active; Activity (Pseudomonas aeruginosa [28]): Active; Activity (Pseudomonas aeruginosa [29]): Active; inhibition (Pseudomonas aeruginosa [32]): Active; inhibition (Pseudomonas aeruginosa [33]): Active; inhibition (Pseudomonas aeruginosa [34]): Active; inhibition (Pseudomonas aeruginosa [35]): Active
